Bioassay records (PubChem)
EBI2 antag: blocks human EBI2 receptor beta-arrestin signaling | EBI2 beta-arrestin recruitment, luminescence, 7a,25-OHC stimulated | inhibition, % at 5 µM | P32249 | 360,000 compounds, 0.81% hits; in the data active = inhibition above about 38%;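 also: enzyme fragment complementation signal reports receptor beta-arrestin coupling in cells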
HTR2A ag: agonists of mouse serotonin 5-HT2A receptor (HTR2A). CHO-K1 mHTR2A beta-arrestin complementation, luminescence; percent of 30 µM serotonin response. P35363. AID 624169. 360,000 compounds, 0.66% hits. activation, % at 7.6 µM;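 active = activation above a run cutoff, the mean activation of all tested compounds plus 3 SD, cut at about 14% in these data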
CCR6 antagonist: CCR6 (human) receptor antagonism; P51684; CHO-K1 CCR6 PathHunter beta-arrestin, luminescence, CCL20-stimulated; inhibition, % at 20 µM; 340,000 compounds, 0.49% hits; AID 493098;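 active = compounds whose inhibition of the agonist-driven luminescence signal at 20 µM reaches about 50%, limit read from the data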;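 also: cells stimulated with CCL20 at 14 nM final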
APJ antag: antagonists of human APJ apelin receptor. CHO-K1 APJ beta-arrestin complementation, luminescence. inhibition, % at 20 µM. 330,000 compounds, 0.32% hits;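 active = inhibition above about 40% at 20 µM, limit read from the data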;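 also: cells challenged with 10 nM apelin-13 agonist together with compound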
APJ ag: agonists of human APJ apelin receptor. activation, % at 20 µM. P35414. CHO-K1 APJ PathHunter beta-arrestin, luminescence; 0% DMSO wells, 100% apelin. 330,000 compounds, 0.11% hits. AID 2520;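 active = activation more than six SD over the plate average, tested at 20 µM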
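Incubation: overnight seeding, 90 min compound at 25 °C, 1 h detection; test system: PathHunter CHO-K1 APJ (AGTRL-1) beta-arrestin reporter cells; amount: 1000 cells/well; doses: one dose, 20 µM compound, 1% DMSO; measured by: beta-gal luminescence; measure: agonist-driven arrestin binding to APJ; benchmarks: negative DMSO alone, positive Apelin-13 at 10 nM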
CXCR6 inh: blocks human CXCR6 beta-arrestin recruitment | O00574 | CHO-K1 PathHunter CXCR6 beta-arrestin, luminescence | inhibition, % at 20 µM | 360,000 compounds, 0.36% hits; in the data active = inhibition above about 34%, passing the limit was not always enough;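 also: antagonist mode with CXCL16 agonist at 10 nM final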
Target sequence (O00574 whole entry, looked up): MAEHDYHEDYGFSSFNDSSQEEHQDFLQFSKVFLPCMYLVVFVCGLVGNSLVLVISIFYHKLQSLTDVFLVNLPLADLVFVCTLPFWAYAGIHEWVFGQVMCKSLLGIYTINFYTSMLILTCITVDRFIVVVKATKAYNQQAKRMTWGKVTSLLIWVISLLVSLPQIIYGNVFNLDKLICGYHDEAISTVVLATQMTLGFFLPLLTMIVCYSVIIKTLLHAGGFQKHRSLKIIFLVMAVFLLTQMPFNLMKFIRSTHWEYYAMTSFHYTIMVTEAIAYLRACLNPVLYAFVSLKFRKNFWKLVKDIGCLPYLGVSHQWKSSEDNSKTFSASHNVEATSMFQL
OPRM1 ag: counter-screen for mouse HTR2A agonists: human mu opioid receptor agonists; shares compounds with HTR2A ag; U2OS OPRM1 beta-arrestin PathHunter, luminescence; DMSO 0%, DAMGO 9.3 µM 100%; activation, % at 9.3 µM; 2,300 compounds, 5.3% hits;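 active = mean activation above the mean of DMSO-only wells plus 3 SD, cut at about 0.5% in these data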
m5-HT2A ag conf: confirmation of mouse HTR2A serotonin receptor agonists; shares compounds with HTR2A ag; CHO-K1 PathHunter beta-arrestin recruitment, luminescence; DMSO 0%, 30 µM serotonin 100%; activation, % at 7.6 µM; 2,300 compounds, 19% hits; AID 624381;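 active = mean activation across triplicates above the hit threshold derived in the original primary screen, cut at about 15% in these data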
A number is an active result; - = inactive; . = not tested or not shown; ! = not confirmed by another sample. In the library only some 2.2% were active in any assay of this set; here they are far more common.

SMILES	EBI2 antag	HTR2A ag	CCR6 antagonist	APJ antag	APJ ag	CXCR6 inh	OPRM1 ag	m5-HT2A ag conf
CC(C)(C)OC(=O)Nc1ccccc1-n1nnnc1C(C(=O)c1ccc(F)cc1)N1CCOCC1 (stereo not given)	-	-	.	.	.	.	.	.
CC(C)CCN1C(=O)c2ccccc2C1c1nnnn1C(C)C (stereo not given)	-	-	.	.	.	-	.	.
O=C(O)c1ccc[n+](Cc2ccc([N+](=O)[O-])cc2)c1	-	-	-	-	-	-	.	.
COc1cccc(-c2nc(NC3CCCC3)c3ccccc3n2)c1O	-	78	-	-	-	-	-	81
C[C@H](NC(=O)[C@@H]1CSC2c3ccccc3C(=O)N21)C(=O)NCc1c(F)cccc1Cl (stereo not given in full)	-	16.6	-	-	-	-	-	-
CC(C)(C)OC(=O)N1CCC(NC(=O)c2nc[nH]c2C(=O)NCC(=O)OCc2ccccc2)CC1	-	21.4	-	-	-	-	-	-
COc1cc(OC)cc(C(=O)Oc2ccc(/C=N/Nc3nc4ccccc4s3)cc2OC)c1	-	22	-	-	-	-	-	-
CCOc1ccc(/C=C2\SC(=S)N(Nc3ccccc3)C2=O)cc1OC	-	-	-	-	-	-	.	.
CC1(Oc2cccnc2Cl)CCN(Cc2ccc(OC(F)(F)F)cc2)C1 (stereo not given)	-	-	.	.	.	-	.	.
CCOC(=O)N1C/C(=C\c2ccccc2)C(=O)/C(=C/c2ccccc2)C1	-	-	-	.	.	-	.	.
CCN(C(=O)CN1C(=O)NC2(CCC(C)CC2)C1=O)C1CCCCC1 (stereo not given)	-	-	.	.	.	-	.	.
COC(=O)c1cc(NC(=O)CSc2nnc(N)s2)ccc1Cl	-	-	-	-	-	-	.	.
Nc1[nH]c(C(=O)c2ccccc2)c(-c2ccncc2)c1C(=O)NCc1ccc(Cl)cc1	-	-	.	.	.	-	.	.
CC(Sc1ccccc1)C(=O)Nc1cccc(N(C)S(C)(=O)=O)c1 (stereo not given)	-	17	-	-	-	-	-	-
COc1ccc(CNC[C@H]2O[C@@H](n3ccc(=O)[nH]c3=O)[C@H](O)[C@@H]2O)cc1	-	-	.	.	.	-	.	.
CCCCCOC(=O)CSc1n[nH]c(=O)[nH]c1=O	-	-	-	-	-	-	.	.
CC(=O)Nc1ccc(S(=O)(=O)N2CC(=O)NC(=O)C2)cc1	-	20.1	-	-	-	-	-	-
COc1cc(/C=C/C(=O)OCC(=O)NC(C)c2ccccc2)cc(OC)c1OC (stereo not given)	-	14.9	-	-	-	-	-	-
O=C(Nc1ccc(C(=O)O)cc1)/C(=C/c1ccc2c(c1)OCO2)NC(=O)c1cccc(Br)c1	-	19	-	-	-	-	-	-
O=C(O)CCCCCNS(=O)(=O)c1ccc2c3c(cccc13)C(=O)N2	-	16	-	-	-	-	-	-
COC(=O)[C@@]12C[C@@H](CC(=O)NCc3ccc(C)o3)C(=O)N(Cc3cccc4ccccc34)C1=CCC(C)(C)C2	-	-	.	.	.	.	.	.
CCN1C(=O)C(=O)N(CC(=O)Nc2cccc(C(F)(F)F)c2)C1=O	-	44.0	-	-	-	-	-	-
COC(=O)[C@@]12C[C@@H](CC(=O)N3CCC(c4ccccc4)CC3)C(=O)N(Cc3ccco3)C1=CCC(C)(C)C2	-	-	.	.	.	.	.	.
O=C(c1cccnc1)N1CCN(S(=O)(=O)c2ccc(Cl)cc2)CC1	-	14.5	-	-	-	-	-	-
CCCc1c(-c2ccc(F)cc2)ncn1CCc1ccccc1OC	-	16.5	.	.	.	-	0.8	-
O=C(NCCCn1ccnc1)/C(=C\c1ccco1)NC(=O)c1ccco1	-	15	-	-	-	-	-	-
Cc1ccc(C(=O)N/C(=C/c2ccccc2)C(=O)NC(Cc2ccccc2)C(=O)O)cc1 (stereo not given)	-	16	-	-	-	-	-	42
C[C@H]1CN([C@@H](C)CO)C(=O)c2cc(Br)cnc2O[C@H]1CN(C)S(=O)(=O)c1ccccc1F	-	-	.	.	.	-	.	.
